According to paper PMC9896170 (Xenobiotica; the fate of foreign compounds in biological …, 2022):

How the values were obtained:
[1] = biological target: T1, human CYP1B1 (Homo sapiens, UniProt Q16678); experiment: Oxidation of flavonoids by reconstituted purified CYP1B1, products by LC-MS/MS; assay type: in vitro ADME; details: LC-MS/MS product detection
T1 sequence (Q16678 1-543): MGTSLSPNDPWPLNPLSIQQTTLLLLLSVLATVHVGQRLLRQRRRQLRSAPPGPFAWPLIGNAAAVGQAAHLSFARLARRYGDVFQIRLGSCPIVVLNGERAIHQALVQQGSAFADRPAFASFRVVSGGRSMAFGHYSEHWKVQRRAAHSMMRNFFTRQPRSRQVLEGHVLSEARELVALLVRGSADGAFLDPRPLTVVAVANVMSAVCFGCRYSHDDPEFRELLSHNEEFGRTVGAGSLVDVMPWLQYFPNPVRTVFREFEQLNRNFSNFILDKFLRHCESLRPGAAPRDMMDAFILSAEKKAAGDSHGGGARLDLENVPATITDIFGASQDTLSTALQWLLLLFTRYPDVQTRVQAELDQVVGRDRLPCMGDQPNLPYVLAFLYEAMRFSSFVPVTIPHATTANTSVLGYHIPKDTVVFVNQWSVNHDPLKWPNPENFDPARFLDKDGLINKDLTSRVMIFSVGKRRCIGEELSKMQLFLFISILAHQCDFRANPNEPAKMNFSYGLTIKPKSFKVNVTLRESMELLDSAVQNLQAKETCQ

[2] = biological target: T2, human CYP2A13 (Homo sapiens, UniProt Q16696); experiment: Oxidation of flavonoids by reconstituted purified CYP2A13, products by LC-MS/MS; assay type: in vitro ADME; details: LC-MS/MS product detection
T2 sequence (Q16696 1-494): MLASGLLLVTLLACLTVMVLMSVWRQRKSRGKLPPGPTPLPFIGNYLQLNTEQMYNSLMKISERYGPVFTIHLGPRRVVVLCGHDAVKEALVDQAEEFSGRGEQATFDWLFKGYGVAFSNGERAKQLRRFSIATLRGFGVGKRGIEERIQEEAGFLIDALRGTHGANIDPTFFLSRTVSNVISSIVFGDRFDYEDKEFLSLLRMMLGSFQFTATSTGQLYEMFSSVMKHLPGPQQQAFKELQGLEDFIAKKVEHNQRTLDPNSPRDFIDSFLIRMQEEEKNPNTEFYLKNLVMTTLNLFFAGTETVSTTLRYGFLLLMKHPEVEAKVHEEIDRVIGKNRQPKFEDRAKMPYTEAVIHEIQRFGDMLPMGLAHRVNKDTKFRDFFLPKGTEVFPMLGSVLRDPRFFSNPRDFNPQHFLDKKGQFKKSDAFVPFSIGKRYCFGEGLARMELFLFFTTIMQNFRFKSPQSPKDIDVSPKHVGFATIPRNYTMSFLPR
In short: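 Reconstituted system of purified E. coli-expressed human CYP2A13 (50 pmol), NADPH-P450 reductase (100 pmol), cytochrome b5 (100 pmol) and DLPC (50 μg). Flavonoid at 60 μM, 1 min preincubation, then NADPH-generating system added; 37 °C, 20 min. Stopped with ice-cold CH3CN, spun, supernatant run on positive-ESI LC-MS/MS. Products were identified from fragment ion spectra; rates were quantified with available standards, three separate determinations.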

Extent of oxidation by CYP1B1 (in words) [1]	Extent of oxidation by CYP2A13 (in words) [2]	SMILES
only small amounts of products	only small amounts of products	COc1ccc(-c2cc(=O)c3c(O)cc(O)cc3o2)cc1OC [3′4′diMe57diOHF, 3′,4′-dimethoxy-5,7-dihydroxyflavone]
good substrate	–	COc1ccc(-c2cc(=O)c3ccccc3o2)cc1OC [3′4′diMeF, 3′,4′-Dimethoxyflavone]
